Measurements from PubChem BioAssay AID1027 (Sanford-Burnham Center for Chemical Genomics, 2008).
Hit rate of the full screen: of about 200,000 compounds, fewer than 10 were called active.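 Rule for the calls: active = luciferase activation factor, scaled between plate controls, of at least 2 with compound at 10 µM; inactive = the rest.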 The list is a sample of the results.

target: Luciferin 4-monooxygenase (Photinus pyralis) (UniProt P08659); assay: FLuc activators, initial screening, artefact control for FLuc-dependent activation tests, biochemical, ATPlite luminescence (AID 1027); details: ATPlite luciferase biochemical, 10 min, at 10 µM, stronger effect = higher value, 0 = ATP-free wells, 1 = DMSO control
Summary of the method: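 System: luciferase plus luciferin reagent, cell-free; medium: PBS as buffer for the ATP substrate; dosing: test compounds dosed from 2 mM stocks in 100% DMSO; timing: 10 min post-reagent at room temperature; measured by: luminescence measurement of luciferase light output; evaluation: luciferase activation, seen as luminescence increase over controls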

Luciferin 4-monooxygenase (Photinus pyralis), sequence (P08659 whole entry, looked up): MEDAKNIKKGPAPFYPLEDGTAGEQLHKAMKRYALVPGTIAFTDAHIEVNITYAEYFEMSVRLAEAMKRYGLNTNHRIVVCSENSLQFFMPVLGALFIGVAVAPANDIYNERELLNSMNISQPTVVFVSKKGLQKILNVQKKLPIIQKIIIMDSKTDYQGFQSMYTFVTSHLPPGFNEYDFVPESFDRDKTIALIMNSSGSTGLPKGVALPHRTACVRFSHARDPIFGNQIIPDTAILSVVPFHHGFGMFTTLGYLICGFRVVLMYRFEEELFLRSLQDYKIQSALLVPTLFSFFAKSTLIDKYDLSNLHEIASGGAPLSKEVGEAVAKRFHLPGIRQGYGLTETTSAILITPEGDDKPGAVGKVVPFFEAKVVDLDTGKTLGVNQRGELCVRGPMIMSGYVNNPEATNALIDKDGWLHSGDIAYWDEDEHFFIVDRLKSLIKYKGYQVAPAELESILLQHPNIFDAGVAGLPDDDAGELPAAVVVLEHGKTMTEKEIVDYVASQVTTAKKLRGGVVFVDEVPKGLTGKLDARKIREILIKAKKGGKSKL

Activation factor, inactive:
O=C(O)CC(Cc1ccccc1)C(=O)Nc1ccc([N+](=O)[O-])cc1 (centres undefined) 1.1
CCC1CCCCN1C(=S)Nc1ccc(C(C)=O)cc1 (centres undefined) 1
Cc1ccc(C)c(NC2=NCC(=O)N2c2ccc3c(c2)OCCO3)c1 1.1
COc1ccc(C(=O)Nc2ccc3nc(N4CCCCC4)cc(C)c3c2)cc1OC 1.1
NC(=O)c1ccccc1N(Cc1ccccc1)S(=O)(=O)c1ccccc1 1
Cc1cccc(N2CCC(NCc3c(C(=O)N4CCCCC4)nc4c(C)cccn34)CC2)c1 1
COc1ccc(CCC(=O)OCC(=O)Nc2ccc(C)c(S(=O)(=O)N(C)C)c2)cc1 1
Cc1cccc(N2C(=O)SC(SC(=Nc3ccccc3)Nc3ccccc3)C2=O)c1 (centres undefined) 1
Cc1ccc(C(=O)N/C(=C\c2cccs2)C(=O)NCCc2ccccn2)cc1C 1
COc1cccc(CC2(CO)CCCN(CC3=Cc4cc(OC)ccc4OC3)C2)c1 (centres undefined) 1.1
Cc1ccc2[nH]c(C)c(CCNC(=O)NC3CCCCC3)c2c1 1
S=C(Nc1cccc(Br)c1)N1CCn2cccc2C1c1cccnc1 (centres undefined) 1.1
NS(=O)(=O)c1ccc(N2C(=O)C3C4CC(C(Br)C4Br)C3C2=O)cc1 (centres undefined) 1
CCc1ccc(C2N3CC4([N+](=O)[O-])CN2CC([N+](=O)[O-])(C3)C4(C)C)cc1 (centres undefined) 1.1
Cc1nnc(SC(C)C(=O)Nc2ccc(S(=O)(=O)NC3CCCCC3)cc2)s1 (centres undefined) 1.1
Cc1ccc(C(=O)NC(=S)NCCN2CCOCC2)cc1 1.1
CC(CO)N1CCS(=O)(=O)CC1 (centres undefined) 1.1
CC1CCCN(CCOCCOc2ccccc2-c2ccccc2)C1 (centres undefined) 1
Cc1noc(C)c1CCC(=O)O 1
CCC1CCCCN1C(=O)CSc1nc2c(c(=O)n(C)c(=O)n2C)n1C (centres undefined) 1
C=C(C)c1cccc(C(C)(C)NC(=O)NC2CCCC2)c1 1
COc1ccc(CCCc2nnc(SCc3nc4ccccc4c(=O)[nH]3)n2C)cc1 1.1
CCOC(=O)N1CCN(CCC(=O)Nc2cc(OC)ccc2OC)CC1 1
Cc1ccc2nc(-c3ccc(NC(=O)CN(C)S(=O)(=O)c4ccccc4)cc3)sc2c1 0.7
CC(C)(C)c1ccc(/C=C/C(=O)NC2CCS(=O)(=O)C2)cc1 (centres undefined) 0.9
O=C(COC(=O)c1ccccc1)Nc1cccc(S(=O)(=O)N2CCOCC2)c1 1.1
NS(=O)(=O)c1ccc(CNC(=O)c2ccc(Cl)cc2[N+](=O)[O-])cc1 1
CCn1cc(/C=C2/SC(=S)NC2=O)c(C)n1 0.8
COc1cccc(NC(=O)c2nn(-c3ccc(OC)cc3OC)c(=O)c3ccccc23)c1 1
COc1cc(SC#N)ccc1N=Cc1c(C)[nH]n(-c2ccc(C)cc2)c1=O 0.9
CCN=C1S/C(=C\c2cc(Br)ccc2OCC(=O)OCC)C(=O)N1CC 1
CCc1cccc2c(=O)c(C(=O)NCCCOC)c[nH]c12 1
CS(=O)(=O)N(CC(=O)N1CCCC1)Cc1ccccc1 1.1
O=C(NCCNc1ccc([N+](=O)[O-])cc1)c1cccc2c(Br)cccc12 1
Cc1ccc(SCCC(=O)NCc2ccccn2)cc1 1
Oc1ccc(Br)cc1C=Nc1ccc2[nH]ncc2c1 1
CN(CC(=O)Nc1ccc(S(=O)(=O)N2CCCC2)cc1)Cc1ccc(Cl)c(Cl)c1 1
CC(=O)n1c(C=Nc2ccccc2)c(O)c2ccccc21 0.4
CC1Cc2ccccc2N1C1=CC(=O)CC(C)(C)C1 (centres undefined) 1.1
Cc1c(NC(=O)CCC2CCCCC2)cc(C(=O)N2CCOCC2)cc1[N+](=O)[O-] 1.1
CCOCCCNCc1cc(Br)ccc1OCC 1
O=C(CSc1ccccn1)Nc1nc2c(ccc3ccccc32)s1 1.1
CCOc1ccc2nc(NC(=O)c3cc([N+](=O)[O-])ccc3N3CCOCC3)sc2c1 1
COc1ccc(-c2nc(CN3CCN(c4ncccn4)CC3)c(C)o2)cc1C 1
O=C(O)c1ccc2c(c1)C(=O)N(NC(=O)c1ccc(O)cc1)C2=O 1.1
COC(=O)c1ccc(/C=N/OCC(=O)Nc2cc(F)ccc2F)cc1 1
CC(NC(=S)Nc1ccc(S(N)(=O)=O)cc1)c1ccc2c(c1)OCO2 (centres undefined) 1.1
Cc1ccc(NC(=S)N2CCN(c3ncccn3)CC2)cc1C 1.1
Cc1ccc(C(=O)O)cc1N1C(=O)CCCC1=O 1
Cn1cc(CN2CCCC(CO)C2)c(-c2ccc(Oc3ccccc3)cc2)n1 (centres undefined) 1.1
COC(=O)c1ccc(CSc2nnc(N)s2)o1 1
COc1ccc(CN2CCCC(C(=O)c3ccc(Cl)cc3)C2)cc1Cn1cncn1 (centres undefined) 1
O=C(CC1Nc2ccccc2NC1=O)Nc1ccccc1NC(=O)CC1Nc2ccccc2NC1=O (centres undefined) 0.9
CCN(CC(=O)NCCc1ccccc1)S(=O)(=O)c1ccc(C)cc1 1.1
Cc1nc(N2CCCCC2)sc1C=O 1
C=CCn1c(SCC(=O)CC(=O)OCC)nc2cc(C(=O)N3CCC(C(N)=O)CC3)ccc2c1=O 1
COC(=O)c1c(NC(C)=O)sc(C(=O)Nc2ccccc2OC)c1C 1
COc1cc(/C=N\NC(=O)c2nonc2N)c(OC)cc1Br 1
CCOC(=O)C1CCN(C(=O)/C=C/c2cc(OC)c(OC)c(OC)c2)CC1 1
COc1ccc(S(=O)(=O)NC(C)C)cc1C(=O)NC1CCCCC1 1.1
COc1ccccc1C1SCCN1C(=O)c1ccc([N+](=O)[O-])cc1 (centres undefined) 1
CSc1nc(-c2ccccc2)nc(C(Cl)Cl)n1 1.1
Cc1nc(-c2ccccc2)sc1C(=O)/C=C/N(C)C 0.9
COc1ccc(/C=C/C2=CC(C)(C)NC(=S)N2)c(OC)c1 1
